In ChEMBL document CHEMBL1157184, “Hymenoic acid, a novel specific inhibitor of human DNA polymerase lambda from a fungus of Hymenochaetaceae sp” (Bioorg Med Chem, 2008):
pIC50: −log10 of the molar value.

Assays:
DNA polymerase beta = DNA polymerase beta (Homo sapiens, UniProt P06746); assay: Inhibition of human DNA polymerase beta
DNA polymerase lambda = biological target: T1, DNA polymerase lambda (Homo sapiens, UniProt Q9UGP5); assay: Inhibition of human DNA polymerase lambda
T1 sequence (Q9UGP5 whole entry): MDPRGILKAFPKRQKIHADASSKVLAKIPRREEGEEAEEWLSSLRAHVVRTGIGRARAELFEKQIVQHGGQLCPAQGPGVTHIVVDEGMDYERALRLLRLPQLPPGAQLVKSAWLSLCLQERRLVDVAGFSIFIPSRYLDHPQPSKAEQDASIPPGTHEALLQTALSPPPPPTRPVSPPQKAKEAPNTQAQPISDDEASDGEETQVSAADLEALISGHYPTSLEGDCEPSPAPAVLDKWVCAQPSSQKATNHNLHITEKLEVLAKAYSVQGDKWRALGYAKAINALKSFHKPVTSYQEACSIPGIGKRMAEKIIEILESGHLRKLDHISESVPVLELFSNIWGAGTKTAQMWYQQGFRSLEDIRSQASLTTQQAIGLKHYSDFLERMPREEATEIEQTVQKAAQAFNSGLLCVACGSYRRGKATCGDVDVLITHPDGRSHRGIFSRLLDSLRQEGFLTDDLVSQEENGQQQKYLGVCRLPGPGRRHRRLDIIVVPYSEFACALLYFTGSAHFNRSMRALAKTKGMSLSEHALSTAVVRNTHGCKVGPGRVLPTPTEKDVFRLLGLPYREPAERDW
How it was run: (§1)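 Dose-response was run on 0.05 U of full-length (residues 1–575), del-1 (133–575) or del-2 (245–575) human pol λ. Compound in DMSO was preincubated 10 min at 0 °C, then the reaction ran 60 min at 37 °C with poly(dA)/oligo(dT)12-18 and dTTP. Activity relative to the no-compound control; means ± SEM of three independent experiments.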

[1] = Inhibition of human N terminal deleted DNA polymerase lambda Del-2 mutant; how it was run: as §1
[2] = Inhibition of human N terminal deleted DNA polymerase lambda Del-1 mutant; how it was run: as §1

pIC50 (DNA polymerase beta): < 3.70 | pIC50 (DNA polymerase lambda): 4.04 | pIC50 [1]: < 3.70 | pIC50 [2]: < 3.70
Structure (SMILES): C/C(=C\CC[C@H](C)C(=O)O)[C@H]1CC[C@H](C(=O)O)CC1 [HYMENOIC ACID]
